Results reported in ChEMBL document CHEMBL1123648, “Synthesis, chemical reactivity, and antileukemic activity of 5-substituted 6,7-bis(hydroxymethyl)pyrrolo[1,2-c]thiazole biscarbamates and the corresponding sulfoxides and sulfones” (1987).

Assays:
[1] = Antileukemic activity against Murine P388 lymphocytic leukemia, body weight difference of the test animals compared to control group B animals at a dose of 100 mg/kg; type: functional, Mus musculus; parameters: unit not given here
How it was run: (§1)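 CD2F1 mice implanted intraperitoneally with ascitic fluid carrying ca. 1×10^6 P388 cells, under the NCI protocol. Dosing was intraperitoneal, starting 24 h after inoculation, then every 24 h for five doses in total. The body weight difference of treated mice is taken against untreated controls. Toxicity day survivors are the mice alive at day five out of those tested.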

[2] = Antileukemic activity against Murine P388 lymphocytic leukemia, body weight difference of the test animals compared to control group B animals at a dose of 12.5 mg/kg; type: functional, Mus musculus; parameters: unit not given here; how it was run: as §1
[3] = Antileukemic activity against Murine P388 lymphocytic leukemia, body weight difference of the test animals compared to control group B animals at a dose of 25 mg/kg; type: functional, Mus musculus; parameters: unit not given here; how it was run: as §1
[4] = Antileukemic activity against Murine P388 lymphocytic leukemia, body weight difference of the test animals compared to control group B animals at a dose of 50 mg/kg; type: functional, Mus musculus; parameters: unit not given here; how it was run: as §1
[5] = Antileukemic activity against Murine P388 lymphocytic leukemia, body weight difference of the test animals compared to control group B animals at a dose of 6.25 mg/kg; type: functional, Mus musculus; how it was run: as §1
[6] = Toxicity day survivors expressed as number of animals that survived to day five/ number of test animals under control group B at a dose of 100 mg/kg; 6 survived out of 6; type: functional, Mus musculus
[7] = Toxicity day survivors expressed as number of animals that survived to day five/ number of test animals under control group B at a dose of 12.5 mg/kg; type: functional, Mus musculus
[8] = Toxicity day survivors expressed as number of animals that survived to day five/ number of test animals under control group B at a dose of 25 mg/kg; 6 survived out of 6; type: functional, Mus musculus
[9] = Antileukemic activity against Murine P388 lymphocytic leukemia and toxicity day survivors expressed as number of animals that survived to day five/ number of test animals under control group B at a dose of 6.5 mg/kg; 6 survived out of 6; type: functional, Mus musculus
[10] = Toxicity day survivors expressed as number of animals that survived to day five/ number of test animals under control group B at a dose of 50 mg/kg; 6 survived out of 6; type: functional, Mus musculus
[11] = Percent increase in life span of test animals compared to untreated tumor-bearing control group B animals at a dose of 12.5 mg/kg; type: functional; settings: Mus musculus
[12] = Percent increase in life span of test animals compared to untreated tumor-bearing control group B animals at a dose of 50 mg/kg; type: functional; settings: Mus musculus
[13] = Percent increase in life span of test animals compared to untreated tumor-bearing control group B animals at a dose of 6.25 mg/kg; type: functional; settings: Mus musculus
P388 [14] = experiment: Log cell population relative to cell population at the beginning of treatment compared to control group B at a dose of 6.25 mg/kg; type: functional, Mus musculus
[15] = Toxicity day survivors expressed as number of animals that survived to day five/ number of test animals under control group B at a dose of 100 mg/kg; 1 survived out of 6; type: functional, Mus musculus
[16] = Toxicity day survivors expressed as number of animals that survived to day five/ number of test animals under control group B at a dose of 12.5 mg/kg; […] out of 6; type: functional, Mus musculus
[17] = Toxicity day survivors expressed as number of animals that survived to day five/ number of test animals under control group B at a dose of 25 mg/kg; 5 survived out of 6; type: functional, Mus musculus
[18] = Toxicity day survivors expressed as number of animals that survived to day five/ number of test animals under control group B at a dose of 50 mg/kg; 5 survived out of 6; type: functional, Mus musculus
[19] = Percent increase in life span of test animals compared to untreated tumor-bearing control group B animals at a dose of 25 mg/kg; type: functional; settings: Mus musculus
P388 [20] = experiment: Log cell population relative to cell population at the beginning of treatment compared to control group B at a dose of 12.5 mg/kg; type: functional, Mus musculus
P388 [21] = experiment: Log cell population relative to cell population at the beginning of treatment compared to control group B at a dose of 25 mg/kg; type: functional, Mus musculus
P388 [22] = experiment: Log cell population relative to cell population at the beginning of treatment compared to control group Bat a dose of 50 mg/kg; type: functional, Mus musculus
[23] = Antileukemic activity against Murine P388 lymphocytic leukemia, body weight difference of the test animals compared to control group C animals at a dose of 100 mg/kg; type: functional, Mus musculus; parameters: unit not given here; how it was run: as §1
[24] = Antileukemic activity against Murine P388 lymphocytic leukemia, body weight difference of the test animals compared to control group C animals at a dose of 200 mg/kg; type: functional, Mus musculus; how it was run: as §1
[25] = Antileukemic activity against Murine P388 lymphocytic leukemia, body weight difference of the test animals compared to control group C animals at a dose of 25 mg/kg; type: functional, Mus musculus; how it was run: as §1
[26] = Antileukemic activity against Murine P388 lymphocytic leukemia, body weight difference of the test animals compared to control group C animals at a dose of 50 mg/kg; type: functional, Mus musculus; parameters: unit not given here; how it was run: as §1
[27] = Percent increase in life span of test animals compared to untreated tumor-bearing control group C animals at a dose of 25 mg/kg; type: functional; settings: Mus musculus
[28] = Percent increase in life span of test animals compared to untreated tumor-bearing control group C animals at a dose of 50 mg/kg; type: functional; settings: Mus musculus
[29] = Toxicity day survivors expressed as number of animals that survived to day five/ number of test animals under control group C at a dose of 100 mg/kg; 6 survived out of 6; type: functional, Mus musculus
[30] = Toxicity day survivors expressed as number of animals that survived to day five/ number of test animals under control group C at a dose of 200 mg/kg; 6 survived out of 6; type: functional, Mus musculus
[31] = Toxicity day survivors expressed as number of animals that survived to day five/ number of test animals under control group C at a dose of 25 mg/kg; 6 survived out of 6; type: functional, Mus musculus
[32] = Toxicity day survivors expressed as number of animals that survived to day five/ number of test animals under control group C at a dose of 50 mg/kg; 6 survived out of 6; type: functional, Mus musculus
P388 [33] = experiment: Log cell population relative to cell population at the beginning of treatment compared to control group C at a dose of 25 mg/kg; type: functional, Mus musculus
P388 [34] = experiment: Log cell population relative to cell population at the beginning of treatment compared to control group C at a dose of 50 mg/kg; type: functional, Mus musculus
[35] = Antileukemic activity against Murine P388 lymphocytic leukemia, body weight difference of the test animals compared to control group A animals at a dose of 25 mg/kg; type: functional, Mus musculus; parameters: unit not given here; how it was run: as §1
[36] = Antileukemic activity against Murine P388 lymphocytic leukemia, body weight difference of the test animals compared to control group A animals at a dose of 50 mg/kg; type: functional, Mus musculus; parameters: unit not given here; how it was run: as §1
[37] = Antileukemic activity against Murine P388 lymphocytic leukemia, body weight difference of the test animals compared to control group A animals at a dose of 100 mg/kg; type: functional, Mus musculus; parameters: unit not given here; how it was run: as §1
[38] = Antileukemic activity against Murine P388 lymphocytic leukemia, body weight difference of the test animals compared to control group A animals at a dose of 200 mg/kg; type: functional, Mus musculus; how it was run: as §1
[39] = Toxicity day survivors expressed as number of animals that survived to day five/ number of test animals under control group A at a dose of 400 mg/kg; 3 survived out of 6; type: functional, Mus musculus
[40] = Toxicity day survivors expressed as number of animals that survived to day five/ number of test animals under control group A at a dose of 50 mg/kg; 6 survived out of 6; type: functional, Mus musculus
[41] = Toxicity day survivors expressed as number of animals that survived to day five/ number of test animals under control group A at a dose of 100 mg/kg; 6 survived out of 6; type: functional, Mus musculus
[42] = Toxicity day survivors expressed as number of animals that survived to day five/ number of test animals under control group A at a dose of 200 mg/kg; 6 survived out of 6; type: functional, Mus musculus
[43] = Toxicity day survivors expressed as number of animals that survived to day five/ number of test animals under control group A at a dose of 25 mg/kg; 6 survived out of 6; type: functional, Mus musculus
[44] = Percent increase in life span of test animals compared to untreated tumor-bearing control group A animals at a dose of 200 mg/kg; type: functional; settings: Mus musculus
[45] = Antileukemic activity against Murine P388 lymphocytic leukemia, body weight difference of the test animals compared to control group A animals at a dose of 400 mg/kg; type: functional, Mus musculus; how it was run: as §1

`CC(C)NC(=O)OCc1c(COC(=O)NC(C)C)c(-c2ccc(Cl)c(Cl)c2)n2c1CS(=O)(=O)C2` gave a BWD [1] of -2.3, a BWD [2] of 1.3 and a BWD [3] of 0.4. It also gave a BWD [4] of -0.8, a BWD [5] of -0.6 and a TDS [6] of 6. It also gave a TDS [7] of 6, a TDS [8] of 6 and a TDS [9] of 6. For the same compound, the TDS [10] was 6, the ILS at 12.5 mg/kg [11] was -13% and the ILS at 50 mg/kg [12] was -14%. For the same compound, the ILS at 6.25 mg/kg [13] was 1% and the KE (P388 [14]) was -1.47.
Work on `CC(C)NC(=O)OCc1cn2c(c1COC(=O)NC(C)C)CCC2` yielded a BWD [1] of -3.6, a BWD [2] of -0.9 and a BWD [3] of -4.5. The BWD [4] was -4.4, the TDS [15] was 1 and the TDS [16] was 5. The TDS [17] was 5, the TDS [18] was 5 and the ILS at 12.5 mg/kg [11] was 20%. It also gave an ILS at 25 mg/kg [19] of 28%, an ILS at 50 mg/kg [12] of 26% and a KE (P388 [20]) of -1.23. For the same compound, the KE (P388 [21]) was -0.46 and the KE (P388 [22]) was -0.69.
Work on `CNC(=O)OCc1c(COC(=O)NC)c2n(c1C)CSC2` yielded a BWD [23] of -2.2, a BWD [24] of -1.9 and a BWD [25] of -1. It also gave a BWD [26] of -1.7, an ILS at 25 mg/kg [27] of 26% and an ILS at 50 mg/kg [28] of 32%. It also gave a TDS [29] of 6, a TDS [30] of 6 and a TDS [31] of 6. The TDS [32] was 6, the KE (P388 [33]) was -0.03 and the KE (P388 [34]) was 0.
In the case of `CC(C)NC(=O)OCc1c(COC(=O)NC(C)C)c(-c2ccc(Cl)c(Cl)c2)n2c1C[S+]([O-])C2` (stereo unspecified), the BWD [35] is reported as -0.9, the BWD [36] is reported as -1.9 and the BWD [37] is reported as -2.9. For the same compound, the BWD [38] was -3.1, the TDS [39] was 3 and the TDS [40] was 6. It also gave a TDS [41] of 6, a TDS [42] of 6 and a TDS [43] of 6. For the same compound, the ILS at 200 mg/kg [44] was -11% and the BWD [45] was -3.4.
